Non-standard residues stand in square brackets, D forms with d. Residues, ends and D or L forms follow the SMILES beside them. *: point of attachment. Cha = N[C@@H](CC1CCCCC1)C(=O)O; pGlu = O=C1CC[C@@H](C(=O)O)N1; Nle = CCCC[C@H](N)C(=O)O; Nva = CCC[C@H](N)C(=O)O; Abu = CC[C@H](N)C(=O)O; tBu = CC(C)(C)*

These results are taken from ChEMBL document CHEMBL1122665, “Synthesis of thyrotropin-releasing hormone analogues. 1. Complete dissociation of central nervous system effects from thyrotropin-releasing activity” (1984).

For test [1], the system named is Rattus norvegicus. The test is described as follows: Evaluated for hormonal (TSH) releasing activity in adult male albino rats after single intraperitoneal injection using radioimmunoassay; np-significant activity but not parallel TSH response to the lower and upper doses used. Format: functional, organism-based. In short, it runs like this:
(§1)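 Two-point assay in adult male albino rats: single ip injection at 1 and 10 μg. Blood drawn 15 min post-injection. Serum TSH measured by radioimmunoassay (NIAMDD rat TSH-RIA system). Relative potency expressed in percent, with synthetic TRH reference set at 100%.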

Test [2] deals with Rattus norvegicus. The test is described as follows: Inhibition of haloperidol catalepsy by less than 50% in a dose of 80 mg/kg, iv in adult male Wistar rats. The class given is functional.
The nature of test [3]: Evaluated for hormonal (TSH) releasing activity in adult male albino rats after single intraperitoneal injection using radioimmunoassay. Format: functional. In short, it runs like this:
as §1

Test [4] has as its system Rattus norvegicus. The test is described as follows: Anticataleptic effect at effective dose after intravenous administration in adult male Wistar rats. Format: functional. In outline: (§2)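 Haloperidol catalepsy induced in adult male Wistar rats by 4 mg/kg ip. Analogues given iv at 5 to 80 mg/kg, 2 h after haloperidol. Read-out is inhibition of catalepsy, taken as a measure of dopaminergic stimulation. Synthetic TRH served as reference standard.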

For test [5], the system named is Rattus norvegicus. Put plainly: Evaluated for hormonal (TSH) releasing activity in adult male albino rats after single intraperitoneal injection using radioimmunoassay; np -significant but not parallel TSH response to the lower and upper doses used. The class given is functional, organism-based. In short, it runs like this: as §1
Test [6] has as its system Rattus norvegicus. The test is described as follows: Evaluated for hormonal (TSH) releasing activity in adult male albino rats after single intraperitoneal injection using radioimmunoassay; np- significant activity but not parallel TSH response to the lower and upper doses used. Format: functional, organism-based. In outline: as §1
Test [7] deals with Rattus norvegicus. The test is described as follows: Anticataleptic effect at effective dose after intravenous administration in adult male Wistar rats. The class given is functional. In short, it runs like this:
as §2

Where [8] appears, read: Rattus norvegicus, iv, read-out: ED50.

Consider `CC(C)C[C@@H](NC(=O)[C@H]1CCC(=O)N1)C(=O)N1CCCC1`, for which, in the test on Rattus norvegicus [1], the Activity result is “Significant but not parallel”. Moreover, the inhibition in vivo (in general, the share of the control response that was lost under treatment) at 80 mg/kg with Rattus norvegicus [2] is 20%.
In test [3], `CCNC(=O)[C@H]1CCCN1C(=O)[C@@H](CC(C)C)NC(=O)[C@H]1CCC(=O)N1` returned an Activity of 0%. For the same compound, the ED50 (usually the midpoint of the dose-response relation) in the test with Rattus norvegicus [4] (setting [8]) turned out to be 56.6 mg/kg.
The compound `CC(C)C[C@@H](NC(=O)[C@H]1CCC(=O)N1)C(=O)N1CCC[C@@H]1C(=O)NCCN(C)C` had an Activity in test [3] of 0%. The inhibition in vivo at 80 mg/kg with Rattus norvegicus [2] was determined as 10%.
As for `CC(C)C[C@H](NC(=O)[C@@H]1CCC(=O)N1)C(=O)N1CCC[C@H]1C(N)=O` [listing 1 of 2 here], in test [3], the Activity worked out at 2.7%. The compound further gave a median effective dose (ED50) with Rattus norvegicus [4] of 40 mg/kg.
In the case of `NC(=O)[C@@H]1CCCN1C(=O)[C@@H]1CCCN1C(=O)[C@@H]1CCC(=O)N1`, the ED50 in the test on Rattus norvegicus [4] (setting [8]) came to 80 mg/kg.
With `CC(C)C[C@H](NC(=O)[C@@H]1CCC(=O)N1)C(=O)N1CCC[C@H]1C(N)=O` [listing 2 of 2 here], the Activity in test [3] is given as 0%. Moreover, in the test on Rattus norvegicus [4] (setting [8]), the 50% effective dose (ED50) was 70 mg/kg.
Take `CCCCCCCC[C@H](NC(=O)[C@@H]1CCC(=O)N1)C(=O)N1CCC[C@H]1C(N)=O`: the Activity result in the test with Rattus norvegicus [5] was “Significant but not parallel”. Moreover, the inhibition in vivo at 80 mg/kg in the test with Rattus norvegicus [2] came out at 0%.
On to `CC(C)C[C@H](NC(=O)[C@@H]1CCC(=O)N1)C(=O)N1CCC[C@@H]1C(N)=O`, for which the Activity in test [3] is 0%. Further, in the test on Rattus norvegicus [4] (setting [8]), the ED50 is over 80 mg/kg.
`CC(C)C[C@@H](NC(=O)[C@@H]1CCC(=O)N1)C(=O)N1CCC[C@H]1C(N)=O` returned an Activity in test [3] of 0%. In addition, the median effective dose (ED50) with Rattus norvegicus [4] (setting [8]) is over 80 mg/kg.
In test [3], `COC(=O)[C@H]1CCCN1C(=O)[C@@H](CC(C)C)NC(=O)[C@H]1CCC(=O)N1` had an Activity of 0%. The inhibition in vivo at 80 mg/kg with Rattus norvegicus [2] came out at 0%.
`CC(C)C[C@@H](NC(=O)[C@H]1CCC(=O)N1)C(=O)N1CCC[C@@H]1C(=O)O` displayed an Activity in test [3] of 0.1%. In the test on Rattus norvegicus [2], this compound registered an inhibition in vivo at 80 mg/kg of 0%.
For `CCCCCCCCCCNC(=O)[C@H]1CCCN1C(=O)[C@@H](CC(C)C)NC(=O)[C@H]1CCC(=O)N1`, in that order: 0% and 10%.
Regarding `NC(=O)[C@@H]1CCCN1C(=O)[C@@H]1CCCN1C(=O)[C@H]1CCC(=O)N1`, the Activity entry in the test with Rattus norvegicus [6] is given as “Significant but not parallel”.
In test [3], `C[C@H](NC(=O)[C@@H]1CCC(=O)N1)C(=O)N1CCC[C@H]1C(N)=O` ([pGlu]-Ala-Pro-NH2) yielded an Activity of 0%. The inhibition in vivo at 80 mg/kg in the test on Rattus norvegicus [2] worked out at 0%.
As to `NC(=O)[C@@H]1CCCN1C(=O)CNC(=O)[C@@H]1CCC(=O)N1` ([pGlu]-Gly-Pro-NH2), the Activity in test [3] amounted to 0%. The inhibition in vivo at 80 mg/kg in the test with Rattus norvegicus [2] stood at 10%.
In test [3], `CC[C@H](C)[C@H](NC(=O)[C@@H]1CCC(=O)N1)C(=O)N1CCC[C@H]1C(N)=O` ([pGlu]-Ile-Pro-NH2) registered an Activity of 0.2%. In addition, 80 mg/kg produced 10% inhibition in vivo with Rattus norvegicus [2].
In test [3], `CSCC[C@H](NC(=O)[C@@H]1CCC(=O)N1)C(=O)N1CCC[C@H]1C(N)=O` ([pGlu]-Met-Pro-NH2) yielded an Activity of 1%. In the test on Rattus norvegicus [2], this compound returned an inhibition in vivo at 80 mg/kg of 40%.
Compound `NC(=O)[C@@H]1CCCN1C(=O)[C@H](Cc1ccccc1)NC(=O)[C@@H]1CCC(=O)N1` ([pGlu]-Phe-Pro-NH2) gave an inhibition in vivo at 80 mg/kg in the test on Rattus norvegicus [2] of 40%.
For `CC(C)(C)OC[C@H](NC(=O)[C@@H]1CCC(=O)N1)C(=O)N1CCC[C@H]1C(N)=O` ([pGlu]-Ser(tBu)-Pro-NH2), the Activity in test [3] came to 0.2%. For the same compound, the inhibition in vivo at 80 mg/kg in the test with Rattus norvegicus [2] was determined as 0%.
In test [3], `C[C@@H](O)[C@H](NC(=O)[C@@H]1CCC(=O)N1)C(=O)N1CCC[C@H]1C(N)=O` ([pGlu]-Thr-Pro-NH2) had an Activity of 25.7%. Also, the ED50 with Rattus norvegicus [4] (setting [8]) came out at 80 mg/kg.
In test [3], `CC(C)[C@H](NC(=O)[C@@H]1CCC(=O)N1)C(=O)N1CCC[C@H]1C(N)=O` ([pGlu]-Val-Pro-NH2) returned an Activity of 3.1%. For the same compound, the median effective dose (ED50) in the test on Rattus norvegicus [4] (setting [8]) is over 80 mg/kg.
For the compound `CC[C@H](NC(=O)[C@@H]1CCC(=O)N1)C(=O)N1CCC[C@H]1C(N)=O` ([pGlu]-[Abu]-Pro-NH2), the Activity in test [3] is reported as 0%. In addition, the ED50 with Rattus norvegicus [4] (setting [8]) was at least 80 mg/kg.
Turning to `NC(=O)[C@@H]1CCCN1C(=O)[C@H](CC1CCCCC1)NC(=O)[C@@H]1CCC(=O)N1` ([pGlu]-[Cha]-Pro-NH2), the Activity in test [3] is 45.6%. For the same compound, 80 mg/kg produced 20% inhibition in vivo in the test with Rattus norvegicus [2].
In the case of `CCCC[C@H](NC(=O)[C@@H]1CCC(=O)N1)C(=O)N1CCC[C@H]1C(N)=O` ([pGlu]-[Nle]-Pro-NH2), in test [3], the Activity stood at 3.8%. For the same compound, in the test with Rattus norvegicus [4] (setting [8]), the ED50 worked out at 16.8 mg/kg.
In test [3], `CCC[C@H](NC(=O)[C@@H]1CCC(=O)N1)C(=O)N1CCC[C@H]1C(N)=O` ([pGlu]-[Nva]-Pro-NH2) displayed an Activity of 0%. Moreover, the ED50 in the test on Rattus norvegicus [4] (setting [8]) turned out to be 11.4 mg/kg.
On to `NC(=O)[C@@H]1CCCN1C(=O)[C@H](Cc1c[nH]cn1)NC(=O)[C@@H]1CCC(=O)N1` [PROTIRELIN], for which the Activity in test [3] was 100%. Also, 80 mg/kg produced 40% inhibition in vivo with Rattus norvegicus [2]. This compound registered an ED50 with Rattus norvegicus [7] of 113 mg/kg.
